≈ marks a conversion by molar mass, not a printed value.
What was measured:
[1] = system: bioactivity of mevalonate; details: 200 μM concentration; cited from earlier work
[2] = Stability in human plasma at 37 °C; assay type: in vitro ADME
[3] = Enantiomeric ratio during incubation with human plasma; assay type: in vitro ADME; details: Chiral Cel OD-H
Procedure, shortened: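 Test compound (100 mM acetonitrile stock) added to human plasma, which was diluted with distilled water and pre-warmed 5 min, then incubated at 37 °C. At t1/4 and t1/2, portions were quenched with acetonitrile and run on HPLC with a Chiral Cel OD-H column; LC/MS also used. Ratio taken from each enantiomer's peak integration.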

[4] = system: Streptococcus pneumoniae strain TIGR4; assay: Minimal inhibitory concentration; assay type: cell-based
[5] = Stability in PBS buffer; assay type: physicochemical; details: pH 7.4
Procedure, shortened: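 Test compound (10 mM acetonitrile stock, diluted 1:10) incubated in PBS pH 7.4 at 37 °C. Aliquots were taken at various times and injected directly onto HPLC with UV detection; run twice per compound. t1/2 = ln(2)/b, where b is the slope of ln(remaining parent fraction) versus time (one-phase decay).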

[6] = system: vancomycin resistant Enterococcus (VRE); assay: MIC against additional organisms; assay type: cell-based
[7] = system: E. coli K12; assay: MIC against additional organisms; assay type: cell-based
[8] = system: RAW murine macrophages; assay: General cytotoxicity by lactate dehydrogenase; assay type: cell-based; details: concentrations up to 1.6 mM, 24 h
[9] = system: Streptococcus pyogenes (GAS 5448); assay: MIC against additional organisms; assay type: cell-based
[10] = system: Streptococcus agalactiae (GBS COH1); assay: MIC against additional organisms; assay type: cell-based
[11] = system: Staphylococcus aureus (TCH1516); assay: MIC against additional organisms; assay type: cell-based
[12] = system: HaCaT human keratinocytes; assay: General cytotoxicity by lactate dehydrogenase; assay type: cell-based; details: concentrations up to 1.6 mM, 24 h
[13] = Stability of ester promoiety in deuterated PBS buffer; assay type: physicochemical
Procedure, shortened: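 Deuterated PBS pH 7.4 in D2O (NaCl 137 mM, KCl 2.7 mM, Na2HPO4 10.1 mM, KH2PO4 1.8 mM). Test compound (1.0 mg, 4 μmol) dissolved in 800 μL of this buffer in an NMR tube and held at 37 °C. 1H NMR taken at 30 min, 1 h, 4 h, 24 h and 48 h. Decomposition judged from the integration ratio of impurity to parent signals.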

[14] = system: human MK; details: at concentrations that effectively inhibit the S. pneumoniae system; cited from earlier work
[15] = Stability of prospective decomposition intermediates of 23 in PBS buffer; assay type: physicochemical
[16] = t1/2 (min) of carbonate analogues in human plasma, footnote a: hydrolysis occurred only at carbonate promoieties
[17] = Streptococcus pneumoniae, TIGR4, 24 h
[18] = t1/2 (min) of benzyl amide and ester analogues in human plasma, footnote a: hydrolysis occurred only at the acetyl promoiety

In the case of 6-fluoromevalonate, the “block of the related bioactivity of mevalonate” value [1] is listed as “completely blocks”.

With `CC1(CC(=O)Oc2ccccc2)CCOC(=O)O1` (stereo not shown) [9a, Phenyl 2-(4-methyl-2-oxo-1,3-dioxan-4-yl)acetate] the half-life at 4 mM [2, 16] was under 0.05 h.

With `CC1(CC(=O)Oc2ccc(F)cc2)CCOC(=O)O1` (stereo not shown) [9b, 4-Fluorophenyl 2-(4-methyl-2-oxo-1,3-dioxan-4-yl)acetate] the half-life at 4 mM [2, 16] was under 0.05 h.

With `CC1(CC(=O)Nc2ccccc2)CCOC(=O)O1` (stereo not shown) [10a, 2-(4-Methyl-2-oxo-1,3-dioxan-4-yl)-N-phenylacetamide] the half-life at 4 mM [2, 16] was under 0.05 h.

In the case of `CC1(CC(=O)NCc2ccccc2)CCOC(=O)O1` (stereo not shown) [10b, N-Benzyl-2-(4-methyl-2-oxo-1,3-dioxan-4-yl)acetamide], the half-life at 4 mM [2, 16] is reported as 0.133 h, the “integration ratio of each enantiomer” value ([3]; at 4 min) is reported as 48/52 and the “integration ratio of each enantiomer” value ([3]; at 8 min) is reported as 46/54.

In the case of `CC1(CC(=O)NCc2ccc(F)cc2)CCOC(=O)O1` (stereo not shown) [10c, N-(4-Fluorobenzyl)-2-(4-methyl-2-oxo-1,3-dioxan-4-yl)acetamide], the half-life at 4 mM [2, 16] is reported as 0.133 h.

In the case of `O=C(CC1(CF)CCOC(=O)O1)OCc1ccc(F)cc1` (stereo not shown) [18a, 4-Fluorobenzyl 2-(4-(fluoromethyl)-2-oxo-1,3-dioxan-4-yl)acetate], the “antibacterial activity against S. pneumoniae (in words)” value (“antibacterial activity” for short) ([4]; S. pneumoniae, THB medium) is reported as “generally inactive”, the MIC [4, 17] is reported as over 1600 µM and the half-life [5] is reported as 26 h.

In the case of `O=C(CC1(CF)CCOC(=O)O1)OCc1ccc(F)cc1F` (stereo not shown) [18b, 2,4-Difluorobenzyl 2-(4-(fluoromethyl)-2-oxo-1,3-dioxan-4-yl)acetate], the half-life [5] is reported as 22 h.

In the case of `O=C(CC1(C(F)(F)F)CCOC(=O)O1)OCc1ccc(F)cc1` (stereo not shown) [25a, 4-Fluorobenzyl 2-(2-oxo-4-(trifluoromethyl)-1,3-dioxan-4-yl)acetate], the MIC ([6]; Enterococcus, VRE) is reported as over 1600 µM, the MIC ([7]; Escherichia coli, K12) is reported as over 1600 µM and the “general cytotoxicity (LDH release vs media alone)” value [8] is reported as “No evidence of general cytotoxicity”. The MIC ([9]; Streptococcus pyogenes) was over 1600 µM, the MIC ([10]; Streptococcus agalactiae) was over 1600 µM and the “antibacterial activity” value ([4]; S. pneumoniae, THB medium) was “marginally active”. The MIC [4, 17] was 1600 µM (≈ 538 µg/mL), the half-life [5] was 6 h and the MIC ([11]; Staphylococcus aureus) was over 1600 µM. For the same compound, the “general cytotoxicity (LDH release vs media alone)” value [12] was “No evidence of general cytotoxicity”.

`O=C(CC1(C(F)(F)F)CCOC(=O)O1)OCc1ccc(F)cc1F` (stereo not shown) [25b, 2,4-Difluorobenzyl 2-(2-oxo-4-(trifluoromethyl)-1,3-dioxan-4-yl)acetate] gave a half-life [5] of 5 h.

With `O=C(CC1(C(F)(F)F)CCOC(c2ccccc2)O1)NCc1ccccc1` (stereo not shown) [32b, N-Benzyl-2-(2-phenyl-4-(trifluoromethyl)-1,3-dioxan-4-yl)acetamide] the “antibacterial activity” value ([4]; S. pneumoniae, THB medium) was “lack activity” and the MIC [4, 17] was over 1600 µM.

`CC(=O)OCCC(O)(CF)CC(=O)NCc1ccccc1` (stereo not shown) [38a, 5-(Benzylamino)-3-(fluoromethyl)-3-hydroxy-5-oxopentyl acetate] gave a half-life at 4 mM [2, 18] of 0.333 to 0.5 h and an MIC [4, 17] of over 1600 µM.

For `COC(=O)CC(O)(CF)CCOC(C)=O` (stereo not shown) [38b, Methyl 5-acetoxy-3-(fluoromethyl)-3-hydroxypentanoate], the MIC [4, 17] was over 1600 µM.

In the case of `CCOC(=O)CC(O)(CF)CCOC(C)=O` (stereo not shown) [38c, Ethyl 5-acetoxy-3-(fluoromethyl)-3-hydroxypentanoate], the “decomposition after 48 h” value ([13]; deuterated PBS buffer pH 7.4, 37 °C, 48 h, 1H NMR integration ratio) is reported as “less than 5%”, the half-life ([13]; deuterated PBS buffer, pH 7.4) is reported as over 48 h and the MIC [4, 17] is reported as over 1600 µM.

In the case of `C[C@@](O)(CCOP(=O)(O)OP(=O)(O)O)CC(=O)O` [DPM, 5-diphosphomevalonate], the “inhibition of human MK” value [14] is listed as “not inhibited”.

For `CC1(CC(=O)OCc2ccccc2)CCOC(=O)O1` (stereo not shown) [compound 4, Benzyl 2-(4-methyl-2-oxo-1,3-dioxan-4-yl)acetate], the half-life at 4 mM [2, 16] was 0.0667 h, the “integration ratio of each enantiomer” value ([3]; at 2 min) was 35/65 and the “integration ratio of each enantiomer” value ([3]; at 4 min) was 41/59. It also gave a half-life [5] of over 48 h.

For `O=C(CC1(CF)CCOC(=O)O1)OCc1ccccc1` (stereo not shown) [compound 16, Benzyl 2-(4-(fluoromethyl)-2-oxo-1,3-dioxan-4-yl)acetate], the “antibacterial activity” value ([4]; S. pneumoniae, THB medium) was “generally inactive”, the MIC [4, 17] was over 1600 µM and the half-life [5] was 25 h.

For `O=C(CC1(C(F)(F)F)CCOC(=O)O1)OCc1ccccc1` (stereo not shown) [compound 23, Benzyl 2-(2-oxo-4-(trifluoromethyl)-1,3-dioxan-4-yl)acetate], the half-life [5] was 5 h.

`O=C1CC(O)(C(F)(F)F)CCO1` (stereo not shown) [compound 26, 4-Hydroxy-4-(trifluoromethyl)tetrahydro-2H-pyran-2-one] gave an MIC ([6]; Enterococcus, VRE) of over 1600 µM, an MIC ([7]; Escherichia coli, K12) of over 1600 µM and a half-life [15] of about 1 min. The “general cytotoxicity (LDH release vs media alone)” value [8] was “No evidence of general cytotoxicity”, the MIC ([9]; Streptococcus pyogenes) was 200 µM (≈ 36.8 µg/mL) and the MIC ([10]; Streptococcus agalactiae) was 800 µM (≈ 147 µg/mL). For the same compound, the MIC ([4]; Streptococcus pneumoniae, TIGR4) was 800 µM (≈ 147 µg/mL), the MIC [4, 17] was 800 µM (≈ 147 µg/mL) and the MIC ([11]; Staphylococcus aureus) was over 1600 µM. For the same compound, the “general cytotoxicity (LDH release vs media alone)” value [12] was “No evidence of general cytotoxicity”.

Compound `O=C1CC(O)(CF)CCO1` (stereo not shown) [compound 28, 6-fluoromevalolactone] has an MIC ([6]; vancomycin resistant Enterococcus (VRE)) of over 1600 µM, an MIC ([7]; E. coli K12) of over 1600 µM and an MIC ([9]; Streptococcus pyogenes (GAS 5448)) of over 1600 µM. For the same compound, the MIC ([10]; Streptococcus agalactiae (GBS COH1)) was over 1600 µM, the “potency relative to 6,6,6-trifluoromevalolactone (26)” value ([4]; S. pneumoniae MIC ratio) was 4 fold and the MIC ([4]; S. pneumoniae, THB media) was 200 µM (≈ 29.6 µg/mL). For the same compound, the “MIC” value ([4]; S. pneumoniae, THB medium, 24 h, 37 °C, lowest drug concentration that reduced growth by 80% or more) was 200 µM (≈ 29.6 µg/mL) and the MIC ([11]; Staphylococcus aureus (TCH1516)) was over 1600 µM.

`CC(O)(CCO)CC(=O)NCc1c(F)c(F)c(F)c(F)c1F` (stereo not shown) [compound 34, 3,5-Dihydroxy-3-methyl-N-((perfluorophenyl)methyl)pentanamide] gave a half-life ([2]; half-life in human plasma) of over 2 h.

For `CC(=O)OCCC(C)(O)CC(=O)NCc1c(F)c(F)c(F)c(F)c1F` (stereo not shown) [compound 35, 3-Hydroxy-3-methyl-5-oxo-5-(((perfluorophenyl)methyl)amino)pentyl acetate], the half-life at 4 mM [2, 18] was 0.333 to 0.5 h.

In the case of `CC1(C)S[C@@H]2[C@H](NC(=O)Cc3ccccc3)C(=O)N2[C@H]1C(=O)O` [penicillin G, reference compound], the MIC ([6]; Enterococcus, VRE) is reported as under 12.5 µM, the MIC ([7]; Escherichia coli, K12) is reported as under 12.5 µM and the MIC ([9]; Streptococcus pyogenes) is reported as under 12.5 µM. The MIC ([10]; Streptococcus agalactiae) was under 12.5 µM and the MIC ([11]; Staphylococcus aureus) was under 12.5 µM.

`CN[C@H](CC(C)C)C(=O)N[C@H]1C(=O)N[C@@H](CC(N)=O)C(=O)N[C@H]2C(=O)N[C@H]3C(=O)N[C@H](C(=O)N[C@H](C(=O)O)c4cc(O)cc(O)c4-c4cc3ccc4O)[C@H](O)c3ccc(c(Cl)c3)Oc3cc2cc(c3O[C@@H]2O[C@H](CO)[C@@H](O)[C@H](O)[C@H]2O[C@H]2C[C@](C)(N)[C@H](O)[C@H](C)O2)Oc2ccc(cc2Cl)[C@H]1O` [vancomycin, reference compound] showed an MIC ([6]; Enterococcus, VRE) of under 12.5 µM, an MIC ([7]; Escherichia coli, K12) of under 12.5 µM and an MIC ([9]; Streptococcus pyogenes) of under 12.5 µM. For the same compound, the MIC ([10]; Streptococcus agalactiae) was under 12.5 µM and the MIC ([11]; Staphylococcus aureus) was under 12.5 µM.
